Reference: ChEMBL document CHEMBL1140381, “Design and studies of novel 5-substituted alkynylpyrimidine nucleosides as potent inhibitors of mycobacteria” (2005)
Values after ≈ are worked out from the molar mass of the structure shown.

What was measured:
Type in all cases: functional
Mycobacterium avium [1] = assay: Inhibition of growth of Mycobacterium avium (ATCC 25291) was determined using microplate alamar blue assay at 100 ug/mL concentration with compound dissolved in DMSO
Procedure, shortened: (§1)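 MABA in 7H9GC medium; M. bovis BCG or M. avium ATCC 25291 frozen inocula at 2.5 × 10⁵ CFU/mL final, 100× DMSO stocks diluted into medium. Incubated 6 days, then alamar blue plus 20% Tween-80 added once bacteria-only wells turned pink, read 24 h later by fluorescence. % inhibition = […]. Triplicate wells, three experiments, mean reported.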

Mycobacterium avium [2] = assay: Inhibition of growth of Mycobacterium avium (ATCC 25291) was determined using microplate alamar blue assay at 50 ug/mL concentration with compound dissolved in DMSO; procedure, shortened: as §1
Mycobacterium avium [3] = assay: Inhibition of growth of Mycobacterium avium (ATCC 25291) was determined using microplate alamar blue assay at 2 ug/mL concentration with compound dissolved in DMSO
Mycobacterium avium [4] = assay: Minimum inhibitory concentration against Mycobacterium avium (ATCC 25291)
Procedure, shortened: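 Alamar blue microplate assay in 7H9GC. BCG or M. avium ATCC 25291 at 2.5 × 10⁵ CFU/mL final, exposed to compound at 100, 50, 10 and 1 µg/mL in triplicate. Reagent added after 6+ days once growth controls turned pink, read after 24 h visually and by fluorescence. MIC₉₀ taken as the lowest concentration giving ~90% growth inhibition.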

Mycobacterium avium [5] = assay: Inhibition of growth of Mycobacterium avium (ATCC 25291) was determined using microplate alamar blue assay at 10 ug/mL concentration with compound dissolved in DMSO; procedure, shortened: as §1

CCCCCCCCCCC#Cc1cn([C@H]2C[C@H](O)[C@@H](CO)O2)c(=O)[nH]c1=O
inhibition at 100 µg/mL (Mycobacterium avium [1]): 75% | inhibition at 50 µg/mL (Mycobacterium avium [2]): 0%

CO[C@H]1/C=C/O[C@@]2(C)Oc3c(C)c(O)c4c(O)c(c(/C=N/N5CCN(C)CC5)c(O)c4c3C2=O)NC(=O)/C(C)=C\C=C\[C@H](C)[C@H](O)[C@@H](C)[C@@H](O)[C@@H](C)[C@H](OC(C)=O)[C@@H]1C [RIFAMPIN]
inhibition at 2 µg/mL (Mycobacterium avium [3]): 90% | MIC90 (Mycobacterium avium [4]): 2 µg/mL (≈ 2.43 µM)

CCCCCCCCCCCCC#Cc1cn([C@H]2C[C@H](O)[C@@H](CO)O2)c(=O)[nH]c1=O
inhibition at 100 µg/mL (Mycobacterium avium [1]): 75% | inhibition at 50 µg/mL (Mycobacterium avium [2]): 30%

CCCCCCCCC#Cc1cn([C@H]2C[C@H](O)[C@@H](CO)O2)c(=O)nc1N
inhibition at 10 µg/mL (Mycobacterium avium [5]): 20% | inhibition at 100 µg/mL (Mycobacterium avium [1]): 75% | inhibition at 50 µg/mL (Mycobacterium avium [2]): 50%

CCCCCCCCCCC#Cc1cn([C@H]2C[C@H](O)[C@@H](CO)O2)c(=O)nc1N
inhibition at 10 µg/mL (Mycobacterium avium [5]): 10% | inhibition at 100 µg/mL (Mycobacterium avium [1]): 100% | inhibition at 50 µg/mL (Mycobacterium avium [2]): 60% | MIC90 (Mycobacterium avium [4]): 100 µg/mL (≈ 255 µM)

CCCCCC#Cc1cn([C@H]2C[C@H](O)[C@@H](CO)O2)c(=O)[nH]c1=O
inhibition at 100 µg/mL (Mycobacterium avium [1]): 25%

CCCCCCCCC#Cc1cn([C@H]2C[C@H](O)[C@@H](CO)O2)c(=O)[nH]c1=O
inhibition at 100 µg/mL (Mycobacterium avium [1]): 30%

CC[C@H]1OC(=O)[C@H](C)[C@@H](O[C@H]2C[C@@](C)(OC)[C@@H](O)[C@H](C)O2)[C@H](C)[C@@H](O[C@@H]2O[C@H](C)C[C@H](N(C)C)[C@H]2O)[C@](C)(OC)C[C@@H](C)C(=O)[C@H](C)[C@@H](O)[C@]1(C)O [CLARITHROMYCIN]
inhibition at 2 µg/mL (Mycobacterium avium [3]): 95% | MIC90 (Mycobacterium avium [4]): 2 µg/mL (≈ 2.67 µM)
